Assay [1] relates to rotavirus. Particulars: rotavirus infection in vitro; cited from earlier work.
For assay [2], the system named is human rotavirus (Wa-1 strain). Description: Antirotavirus activity by cytopathic effect. Type of assay: cell-based. Particulars: non-cytotoxic concentrations. In short, it runs like this:
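MA104 cells grown in 199 medium with 10% fetal bovine serum, penicillin G, streptomycin and amphotericin B at 37 °C, 5% CO2, were infected with human rotavirus Wa-1, which had been propagated in MA104 cells with trypsin (5 μg/ml) and titred as TCID50/ml. Test compound was dissolved in 1% DMSO in 199 medium and filter-sterilised. Read-out was cytopathic-effect inhibition. IC50 came from linear regression of concentration–effect curves, as the mean of three independent experiments.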
In general terms: Damage to the host cells serves as the signal in cytopathic effect assays.

One may read the IC50 as the concentration needed to halve the response being measured. As for `COc1ccc(-c2cc(=O)c3c(O)cc(O[C@@H]4O[C@H](CO[C@@H]5O[C@@H](C)[C@H](O)[C@@H](O)[C@H]5O)[C@@H](O)[C@H](O)[C@H]4O)cc3o2)cc1O` [dosmin], the half-maximal inhibitory concentration (IC50) in assay [1] was 10 µM.

As for `COc1ccc([C@@H]2CC(=O)c3c(O)cc(O[C@@H]4O[C@H](CO[C@@H]5O[C@@H](C)[C@H](O)[C@@H](O)[C@H]5O)[C@@H](O)[C@H](O)[C@H]4O)cc3O2)cc1O` [hesperidin], in assay [1], the IC50 was 10 µM.

As for `C[C@@H]1O[C@@H](OC[C@H]2O[C@@H](Oc3c(-c4ccc(O)c(O)c4)oc4cc(O)cc(O)c4c3=O)[C@H](O)[C@@H](O)[C@@H]2O)[C@H](O)[C@H](O)[C@H]1O` [compound 45, rutin], the “antiviral (antirotavirus) activity in words” value in assay [2] was “did not provide antiviral activity”. The “inhibitory effect on rotavirus infection in words” value in assay [1] is “low inhibitory effect”.

(Values after paper PMC7126014 (Fitoterapia, 2010).)
